In ChEMBL document CHEMBL3046318, “Synthesis of a combinatorial library of amides and its evaluation against the fall armyworm, Spodoptera frugiperda” (2011):

Legend:
Format in all cases: functional
[1] = system: Spodoptera frugiperda; assay: Insecticidal activity against 5 day old second instar larvae of Spodoptera frugiperda (fall armyworm) measured after 48 hr topical administration
Outline: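 Topical application to second instar larvae, 1 μL per insect in acetone (control: acetone alone). About 300 mg of artificial diet supplied 1 h after application. Mortality counted at 48 h. Five replicates. Single-sample screens of mixtures were run at 2000 mg L-1, with means compared by Tukey test (P ≤ 0.05). LD50 from log dose probit lines, with Abbott correction for control mortality.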

[2] = system: Spodoptera frugiperda; assay: Insecticidal activity against pupal phase Spodoptera frugiperda (fall armyworm) assessed as mortality at 50 mg/kg compound administration with artificial diet (reference value: 13.3%)
Outline: (§1)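 Ingestion assay on first instar larvae (1 day old), 30 per treatment and per control. Compound was dissolved in acetone, mixed with the diet's ascorbic acid (1.8 g), dried under vacuum at 40 °C, then incorporated into a bean/wheat germ artificial diet at 1-100 mg kg-1. Mortality recorded for the larval phase, the pupal phase and the total cycle.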

[3] = system: Spodoptera frugiperda; assay: Insecticidal activity against pupal phase Spodoptera frugiperda (fall armyworm) assessed as mortality at 1 mg/kg compound administration with artificial diet (reference value: 13.3%); outline: as §1
[4] = system: Spodoptera frugiperda; assay: Insecticidal activity against Spodoptera frugiperda (fall armyworm) during total cycle assessed as mortality at 1 mg/kg compound administration with artificial diet (reference value: 13.3%); outline: as §1
[5] = system: Spodoptera frugiperda; assay: Insecticidal activity against larval phase Spodoptera frugiperda (fall armyworm) assessed as mortality at 50 mg/kg compound administration with artificial diet (reference value: 6.66%); outline: as §1
[6] = system: Spodoptera frugiperda; assay: Insecticidal activity against larval phase Spodoptera frugiperda (fall armyworm) assessed as mortality at 100 mg/kg compound administration with artificial diet (reference value: 6.66%); outline: as §1
[7] = system: Spodoptera frugiperda; assay: Insecticidal activity against larval phase Spodoptera frugiperda (fall armyworm) assessed as mortality at 1 mg/kg compound administration with artificial diet (reference value: 6.66%); outline: as §1
[8] = system: Spodoptera frugiperda; assay: Insecticidal activity against pupal phase Spodoptera frugiperda (fall armyworm) assessed as mortality at 10 mg/kg compound administration with artificial diet (reference value: 13.3%); outline: as §1
[9] = system: Spodoptera frugiperda; assay: Insecticidal activity against Spodoptera frugiperda (fall armyworm) during total cycle assessed as mortality at 50 mg/kg compound administration with artificial diet (reference value: 13.3%); outline: as §1
[10] = system: Spodoptera frugiperda; assay: Insecticidal activity against Spodoptera frugiperda (fall armyworm) during total cycle assessed as mortality at 100 mg/kg compound administration with artificial diet (reference value: 13.3%); outline: as §1
[11] = system: Spodoptera frugiperda; assay: Insecticidal activity against Spodoptera frugiperda (fall armyworm) during total cycle assessed as mortality at 10 mg/kg compound administration with artificial diet (reference value: 13.3%); outline: as §1
[12] = system: Spodoptera frugiperda; assay: Insecticidal activity against larval phase Spodoptera frugiperda (fall armyworm) assessed as mortality at 10 mg/kg compound administration with artificial diet (reference value: 6.66%); outline: as §1
[13] = system: Spodoptera frugiperda; assay: Insecticidal activity against pupal phase Spodoptera frugiperda (fall armyworm) assessed as mortality at 100 mg/kg compound administration with artificial diet (reference value: 13.3%); outline: as §1

| Compound | LD50 [1] | mortality at 50 mg/kg [2] | mortality at 1 mg/kg [3] | mortality at 1 mg/kg [4] | mortality at 50 mg/kg [5] | mortality at 100 mg/kg [6] | mortality at 1 mg/kg [7] | mortality at 10 mg/kg [8] | mortality at 50 mg/kg [9] | mortality at 100 mg/kg [10] | mortality at 10 mg/kg [11] | mortality at 10 mg/kg [12] | mortality at 100 mg/kg [13] |
| --- | --- | --- | --- | --- | --- | --- | --- | --- | --- | --- | --- | --- | --- |
| O=C(c1ccc(OC(F)(F)F)cc1)N1CCCCC1 | 8.15 µg/mg | – | – | – | – | – | – | – | – | – | – | – | – |
| O=C(/C=C/c1ccc(OC(F)(F)F)cc1)N1CCCCC1 | 0.793 µg/mg | 69.4% | 61.4% | 83.3% | 73.3% | 55% | 65.8% | 48.6% | 93.3% | 86.6% | 86.6% | 63.3% | 75% |
